Results collected from several papers.
Protocols differ between the studies behind these lines.

SMILES	tested on	assay	system	setting	measurement	result
C=C(C)[C@@H]1CC[C@]2(NCCN3CCS(=O)(=O)CC3)CC[C@]3(C)[C@H](CC[C@@H]4[C@@]5(C)CC=C(C6=CC[C@@](COc7ncccc7C#N)(C(=O)O)CC6)C(C)(C)[C@@H]5CC[C@]43C)[C@@H]12			human, plasma	oral, 100 mg, 24 h, fed, tablet	concentration	408 ng/mL
CN(C)CCc1c[nH]c2ccccc12			human, plasma	intravenous, 9 mg, 7 min, healthy volunteers, infusion	concentration	15.9 ng/mL
CC(=O)NC(CC(C)C)C(=O)NC(CC(C)C)C(=O)NC(Cc1ccc(O)cc1)C(N)=O (centres unmarked)	ABCB1 (Cricetulus griseus, UniProt P21448)	binding, fluorescence			Kd	28 µM
COc1ccc(C(=O)Nc2ccccc2C(=O)N[C@H](C(=O)N[C@H](CO)C(C)C)C(C)C)cc1	MRC5	cell growth or viability, MTT		72 h	CC50	> 250 µM
CONC(=O)[C@H]1[C@@H](O)[C@@]2(O)c3c(OC)cc(OC)cc3O[C@@]2(c2ccc(OC)cc2)[C@@H]1c1ccccc1	MDA-MB-231	cell growth or viability, SRB			IC50	0.0019 µM
CC(C)[C@H](NC(=O)c1ccccc1NC(=O)c1ccccc1)C(=O)N[C@H](CO)C(C)C	MRC5	cell growth or viability, MTT		72 h	CC50	> 250 µM
CCCCCCCCCCCC(=O)NC(C)(C)C(=O)N1CCC[C@H]1C(=O)NC(C)(C)C(=O)NC(C)(C)C(=O)N1CCC[C@H]1C(=O)NC(C)(C)C(=O)NC(C)(C)C(=O)N1CCC[C@H]1C(=O)N[C@@H](C)C(=O)NC(C)(C)C(=O)NCCC(=O)N[C@@H](C)C(=O)NC(C)(C)C(=O)NC(C)(C)C(=O)NCCC(=O)NC(C)(C)C(=O)NC(C)(C)C(=O)NC(C)(C)C(=O)N[C@@H](C)C(=O)NCCC(=O)O	MDA-MB-231	cell growth or viability, MTT		24 h	IC50	1 µM
CC(C)=CCOc1c2occc2cc2ccc(=O)oc12	MRC5	cell growth or viability, MTT		24 h	IC50	> 100 µM
